SIRT5 block: blocks human SIRT5 desuccinylation of peptide | Purified SirT5, succinyl-peptide AMC, trypsin-coupled fluorescence | inhibition, % at 15 µM | 330,000 compounds, 1.1% hits | Q9NXA8; in the data active means inhibition above about 15%
FGF22 binding: FGF22 (human) thermal shift binding; Q9HCT0; recombinant FGF22 thermal shift, SYPRO orange fluorescence; percent of sucrose octasulfate shift, DMSO zero; activity (Tm shift, normalised), % at 9.99 µM; 340,000 compounds, 1.5% hits;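 active means mean Tm shift, scaled 0 neutral to 100 positive control, at about 1.3% or above, every replicate too, limit read from the data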
NSD2 HMT inh: blocks human histone methyltransferase NSD2. O96028. NSD2 peptide methylation, AlphaScreen, 120 min. inhibition, % at 12.5 µM. 310,000 compounds, 0.54% hits. AID 743445; in the data active means inhibition above about 50%
Casp6 inh: blocks human caspase-6 cleavage activity; 350,000 compounds, 0.53% hits; purified caspase-6, Z-VEID-R110 cleavage fluorescence; inhibition, % at 12.5 µM;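 active means mean inhibition across replicates at least about 35%, with every replicate also reaching that limit, limit read from the data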;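 further: 0% = median of neutral control wells and 100% = no fluorescence left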
UCH37 DUB inh: blocks the human deubiquitinase UCH37 | Q9Y5K5 | purified proteasome/UCH37, Ub-AMC cleavage fluorescence | inhibition, % (no concentration beside the values) | 330,000 compounds, 0.33% hits | AID 588478;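 active means mean inhibition over replicate wells above about 20%, limit read from the data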;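 further: 0% = compound-free wells with enzyme and 100% = wells lacking proteasome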
Target sequence (Q9Y5K5 whole entry, looked up): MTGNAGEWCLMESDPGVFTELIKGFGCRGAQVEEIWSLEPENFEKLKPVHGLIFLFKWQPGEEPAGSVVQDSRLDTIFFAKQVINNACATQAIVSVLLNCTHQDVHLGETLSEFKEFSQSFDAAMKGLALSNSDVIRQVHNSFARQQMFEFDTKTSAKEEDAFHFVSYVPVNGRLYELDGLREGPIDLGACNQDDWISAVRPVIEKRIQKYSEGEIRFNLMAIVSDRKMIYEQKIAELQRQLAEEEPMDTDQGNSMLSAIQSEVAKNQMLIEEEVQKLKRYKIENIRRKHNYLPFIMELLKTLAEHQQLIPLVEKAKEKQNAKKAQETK
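Assay system: Proteasome-bound UCH37. Buffer or medium: pH 7.4 Tris-HCl (50 mM) with ovalbumin, ATP-MgCl2, DTT. Incubation: 30 min preincubation with enzyme, 25 min cleavage at room temperature. Measured by: fluorescence, ex 355 nm, em 460 nm. Read-out basis: percent inhibition. Control set: wells without proteasome as full block, compound-free enzyme plus substrate as uninhibited.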
An asterisk follows results filed as active; . = no result shown. Shown are actives, neighbours in structure and some others; about 2.6% of the full set was active somewhere.

SMILES	SIRT5 block	FGF22 binding	NSD2 HMT inh	Casp6 inh	UCH37 DUB inh
COc1cc(C=NNC(=O)c2ccccc2O)ccc1OC(=O)CC1SC(=O)NC1=O (stereo not given)	.	.	.	.	7.8
CC(=O)c1ccc(NC(=O)CN2C(=O)/C(=C/C=C/c3ccccc3)SC2=S)cc1	-3.7	1.4*	-2.3	0.2	.
C[C@H]1CN([C@@H](C)CO)C(=O)c2c(c3ccccc3n2C)-c2ccccc2CO[C@@H]1CN(C)C(=O)Nc1cccc(C(F)(F)F)c1	11.0	-0.6	.	-1.4	.
N#Cc1cccc(-c2ccc(C3[C@H]4CNC[C@@H]3N4Cc3ccc(F)cc3)cc2)c1 (stereo not given in full)	0.9	.	.	-8.2	.
O=C([C@@H]1[C@@H](CO)[C@@H]2Cn3c(ccc(-c4cccc(F)c4)c3=O)[C@@H]2N1Cc1cocn1)N1CCCCC1	-5.8	0.0	.	3.1	.
CC(=O)Nc1ccc(N2C(=O)CSC2c2ccc([N+](=O)[O-])cc2)cc1 (stereo not given)	27.2*	-0.1	-1.3	0.5	2.6
O=C(NC1CCCCC1)N1CC(=O)N2[C@H](C1)[C@H](c1ccc(-c3cccc(F)c3)cc1)[C@@H]2CO	0.4	0.5	.	3.7	.
Cc1oc(-c2ccccc2)cc1C(=O)Nc1cccc(/C=C\C(=O)O)c1	-1.9	43.5*	0.3	3.0	2.2
C[C@H](O)C#Cc1cnc2c(c1)C(=O)N([C@H](C)CO)C[C@@H](C)[C@@H](CN(C)C(=O)CN(C)C)O2	-9.7	0.1	.	0.8	.
CCC(C(=O)Nc1cc(Cl)ccc1OC)c1ccccc1 (stereo not given)	-0.6	43.2*	-1.9	-1.8	3.0
O=C(O)/C=C\C(=O)Nc1ccc(Oc2ccccc2)cc1	.	.	.	.	2.6
COc1ccccc1NC(=O)N1CC(=O)N2[C@H](CO)[C@@H](c3ccc(C#CC4CC4)cc3)[C@H]2C1	22.1*	.	.	.	.
O=C(COC(=O)/C=C/c1ccc(Cl)cc1)NC1CC1	21.4*	-0.1	0.0	1.5	0.7
COc1cccc(S(=O)(=O)Nc2ccc3c(c2)[C@H]2C[C@H](CC(=O)NC4CCCCC4)O[C@H](CO)[C@H]2O3)c1	0.9	0.3	.	-7.3	.
O=C(Nc1cc(F)ccc1F)N1CC(=O)N2[C@H](CO)[C@H](c3ccc(-c4ccc(F)cc4)cc3)[C@@H]2C1	5.7	.	.	-1.8	.
Cc1ccc(/C=C2/C(=N)N3N=C(CC(=O)N4CCCC4)SC3=NC2=O)o1	6.4	-0.2	3.9	11.1	19.0
Cc1cc(C(=O)CSc2nn3c(=O)c(C(C)(C)C)nnc3s2)c(C)n1C1CC1	0.2	1.7*	3.7	4.4	9.0
CCCNC(=O)c1cc2c(c(-c3cccc(-c4cccc(OC)c4)c3)n1)[C@H](CCO)N([S@@](=O)C(C)(C)C)C2	17.8*	-0.4	.	6.6	.
Cn1c(N2CCOCC2)c(C=NOC(=O)c2cccnc2Cl)c2ccccc21	.	.	.	.	-29.0
CCOC(=O)n1c(=O)n(C)c2ccc(Cl)cc21	19.7*	-0.1	2.6	0.0	0.4
CCCCOc1ccc(C(O)C(CN2CCOCC2)c2ccccc2)cc1 (stereo not given)	15.5*	-0.3	4.1	-0.2	2.6
COc1ccc(C=NNC(=O)CNC(=O)c2cccs2)cc1	.	.	.	.	6.3
CC1CC(NC(=O)c2cc3c(=O)n4ccccc4nc3n2C)CC(C)(C)C1 (stereo not given)	15.0*	-0.2	-14.7	1.1	-404.5
Cc1c(NC(=S)NC(=O)c2sc3ccccc3c2Cl)cccc1C(=O)O	36.3*	0.2	-0.4	1.9	5.4
CCOC(=O)CSc1ccc(C(=O)Nc2ccc(OC)cc2)cn1	-1.6	43.2*	-1.1	-0.9	-1.5
O=C(N/N=C/c1ccc([N+](=O)[O-])o1)C1CC1	9.7	0.1	4.7	41.9*	.
Nc1ncnc2c(C3OC(CO)C(O)C3O)scc12 (stereo not given)	.	43.3*	.	-1.9	.

Compound activity as filed in PubChem BioAssay.
